Experiments:
[1] = melting temperature; fluorescence melt of hairpins on a sequencing array, two-state fit, raised by 9.35 °C to match UV melts; details: sodium 0.088 M
How it was run: (§1)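 In 50 mM Na-HEPES pH 8.0 containing 25 mM NaCl, hairpins from the library on a sequenced MiSeq flow cell were imaged for Cy3 fluorescence at 2.5 °C steps up to 60 °C, with Cy3 and quencher oligos annealed. After normalisation to pre-quench Cy3 and to control constructs, two-state fits with bootstrapping gave melting temperature and folding enthalpy. Four replicates were combined by inverse-variance weighting, and fitted temperatures were shifted up by 9.35 °C to match UV melts.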

[2] = folding enthalpy; higher = less favourable; fluorescence melt of hairpins on a sequencing array, two-state fit; details: sodium 0.088 M
How it was run: as §1

| Sequence | Tm [1] [°C] | folding enthalpy [2] [kcal/mol] |
| --- | --- | --- |
| GAGTACGAAAGTATACTC ((((((....)))..))) | 34.4 | -19.7 |
| GAGTACGGAAACGTACCC (.(((((....))))).) | 42.2 | -15.5 |
| GAGTAGCGAAAGCTTCTC (((.(((....))).))) | 47.2 | -26.4 |
| GAGTAGGAAACTACTC ((((((....)))))) | 51.1 | -30.1 |
| GAGTAGGCGAAAGCCCTC (((..(((....)))))) | 35.4 | -10.8 |
| GAGTAGGGAAACCTACTC (((((((....))))))) | 57 | -46.6 |
| GAGTAGGGAAACTTACTC (((((.(....).))))) | 35.5 | -25.6 |
| GAGTATGCGAAAGCACTC (((..(((....)))))) | 38.8 | -14.9 |
| GAGTATGGAAACATACTC (((((((....))))))) | 54.4 | -37.6 |
| GAGTCACGAAAGTGCCTC (((.(((....))).))) | 50 | -23.5 |
| GAGTCACGAAAGTGGCTC (((.(((....))).))) | 64.7 | -39.4 |
| GAGTCCGAAAGGAACTC ((((((....))).))) | 50.7 | -27.7 |
| GAGTCCGAAAGGATCCTC ((((((....)))..))) | 34.1 | -12.1 |
| GAGTCCGGAAACGGACCC (.(((((....))))).) | 46.2 | -9.42 |
| GAGTCCGGAAACGGGTTC ((..(((....)))..)) | 33.6 | -16.1 |
| GAGTCGCCGAAAGGCCTC (((..(((....)))))) | 29.3 | -12.2 |
| GAGTCGGGAAACCGGTTC ((..(((....)))..)) | 32.8 | -15.6 |
| GAGTCGGGAAACTGGCTC (((.(.(....).).))) | 43.4 | -25.8 |
| GAGTGAGAAATCACTC ((((((....)))))) | 53.7 | -34.3 |
| GAGTGAGCGAAAGCTCTC (((..(((....)))))) | 32.9 | -9.01 |
| GAGTGAGGAAACCCACTC (((((.(....).))))) | 44.5 | -33.8 |
| GAGTGCCGAAAGGCCTC (((.(((....)))))) | 56.8 | -17.7 |
| GAGTGCGAAAGCAAACTC ((((((....)))..))) | 47.2 | -20.8 |

| Sequence | Tm [1] [°C] | folding enthalpy [2] [kcal/mol] |
| --- | --- | --- |
| GAGTGCGAAAGCACCTC ((((((....))).))) | 54.8 | -10.3 |
| GAGTGCGAAAGCATGCTC ((((((....)))..))) | 43.4 | -15 |
| GAGTGCGGAAACGCGCTC (((.(((....))).))) | 66.1 | -31.7 |
| GAGTGGGGAAACCCGCTC (((.(((....))).))) | 55.6 | -35.8 |
| GAGTTAGCGAAAGCTCTC (((..(((....)))))) | 35.1 | -11.5 |
| GAGTTAGGAAACCAACTC (((((.(....).))))) | 35.4 | -32.5 |
| GAGTTAGGAAACTAACCC (.(((((....))))).) | 30.4 | -17.4 |
| GAGTTAGGAAACTAATTC ((.((((....)))).)) | 27.9 | -23.9 |
| GAGTTCCCGAAAGGGCTC (((..(((....)))))) | 34.1 | -18.3 |
| GAGTTGAAAAACTC (((((....))))) | 44.7 | -22 |
| GAGTTTGGAAACAAATTC ((.((((....)))).)) | 35.8 | -28.7 |
| GATAAACGAAAGTTGATC (((.(((....))).))) | 39.4 | -23.4 |
| GATAAAGCGAAAGCTATC (((..(((....)))))) | 33.1 | -14.2 |
| GATAACCCGAAAGGGATC (((..(((....)))))) | 28.9 | -17.8 |
| GATAACCGAAAGGTAATC (((.(((....))).))) | 40.2 | -21.2 |
| GATAACCGAAAGGTATC (((.(((....)))))) | 38.9 | -17.4 |
| GATAACGCGAAAGCGATC (((..(((....)))))) | 24.1 | -10.2 |
| GATAATGGAAACATTATC (((((((....))))))) | 48.4 | -43.9 |
| GATACAGGAAACTGTACC (.(((((....))))).) | 31.1 | -15.4 |
| GATACAGGAAACTGTGTC ((.((((....)))).)) | 44.9 | -25.9 |
| GATACCCGAAAGGGCATC (((.(((....))).))) | 49.5 | -18.8 |
| GATACCGAAAGGTATATC ((((((....)))..))) | 45.2 | -16.3 |
| GATACCGAAAGGTCATC ((((((....))).))) | 35.6 | -17 |

| Sequence | Tm [1] [°C] | folding enthalpy [2] [kcal/mol] |
| --- | --- | --- |
| GATACCGAAAGGTGAATC ((((((....)))..))) | 27.2 | -12.6 |
| GATACCGAAAGGTGTATC ((((((....)))..))) | 35.9 | -14.8 |
| GATACCGAAAGGTTAATC ((((((....)))..))) | 25.3 | -11.1 |
| GATACCGAAAGGTTGATC ((((((....)))..))) | 31.4 | -13.6 |
| GATACCGGAAACGGTGTC ((.((((....)))).)) | 52.1 | -28.8 |
| GATACGCGAAAGCGAATC (((.(((....))).))) | 49.4 | -21.6 |
| GATACGGGAAACCGCATC (((.(((....))).))) | 41.4 | -24.8 |
| GATACGGGAAACCGTACC (.(((((....))))).) | 32.1 | -15.7 |
| GATACGGGAAACCGTGTC ((.((((....)))).)) | 49.2 | -30.7 |
| GATACGGGAAACTGTGTC ((.((.(....).)).)) | 33.6 | -20.1 |
| GATACTGGAAACAGTACC (.(((((....))))).) | 33.1 | -15.7 |
| GATAGAGGAAACCCTATC (((((.(....).))))) | 30.8 | -20.3 |
| GATAGAGGAAACTCTACC (.(((((....))))).) | 23.5 | -12.6 |
| GATAGCGAAAGCTAAATC ((((((....)))..))) | 27.7 | -8.92 |
| GATAGCGAAAGCTGATC ((((((....))).))) | 38.9 | -13.2 |
| GATAGCGGAAACGCCATC (((.(((....))).))) | 35.1 | -15.5 |
| GATAGGCGAAAGCCAATC (((.(((....))).))) | 43 | -19 |
| GATAGGGGAAACCCTACC (.(((((....))))).) | 31.1 | -16.8 |
| GATAGGGGAAACCCTGTC ((.((((....)))).)) | 43.7 | -25.4 |
| GATATCGGAAACGACATC (((.(((....))).))) | 32.7 | -27.9 |
| GATATGGGAAACCATGTC ((.((((....)))).)) | 41.8 | -29 |
| GATATGGGAAACTATATC (((((.(....).))))) | 33.8 | -23.2 |
| GATCAAAAAATTGATC ((((((....)))))) | 32.4 | -17.5 |

| Sequence | Tm [1] [°C] | folding enthalpy [2] [kcal/mol] |
| --- | --- | --- |
| GATCAAAAATTTGATC ((((((....)))))) | 39 | -28.7 |
| GATCAAAATATTGATC ((((((....)))))) | 38.6 | -26.6 |
| GATCAAACCATTGATC ((((((....)))))) | 42.1 | -31.2 |
| GATCAAACCGTTGATC ((((((....)))))) | 42 | -30.6 |
| GATCAAACTATTGATC ((((((....)))))) | 40.3 | -30.1 |
| GATCAAACTGTTGATC ((((((....)))))) | 41 | -25.7 |
| GATCAAAGACTTGATC ((((((....)))))) | 39.2 | -25.1 |
| GATCAAAGCATTGATC ((((((....)))))) | 43.7 | -36.8 |
| GATCAAAGGATTGATC ((((((....)))))) | 40.9 | -19.1 |
| GATCAAAGGCTTGATC ((((((....)))))) | 41 | -31.5 |
| GATCAAAGGGTTGATC ((((((....)))))) | 39.1 | -28.3 |
| GATCAAATACTTGATC ((((((....)))))) | 39.9 | -33.2 |
| GATCAAATTGTTGATC ((((((....)))))) | 41.8 | -28.3 |
| GATCAACAAATTGATC ((((((....)))))) | 36.4 | -31.3 |
| GATCAACAAGTTGATC ((((((....)))))) | 51.8 | -34.2 |
| GATCAACAATTGATC ((((((...)))))) | 33.4 | -21.6 |
| GATCAACACCTTGATC ((((((....)))))) | 46.7 | -32.7 |
| GATCAACAGGTTGATC ((((((....)))))) | 51.4 | -36.2 |
| GATCAACATATTGATC ((((((....)))))) | 42.6 | -30.2 |
| GATCAACCCGTTGATC ((((((....)))))) | 53 | -42 |
| GATCAACCGAAAGGTATC (((..(((....)))))) | 25.6 | -12.1 |
| GATCAACCGATTGATC ((((((....)))))) | 41.5 | -32.6 |
| GATCAACCGTTGATC ((((((...)))))) | 41.1 | -38.1 |
